Source: PubChem BioAssay
Kir21 block = inhibitors of mouse Kir2.1 inward-rectifier potassium channel; P35561; HEK293-Kir2.1, FluxOR thallium flux fluorescence; active compounds read low; B-score at 10 µM; 310,000 compounds, 0.85% hits; AID 1672;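 active = fluorescence ratio B-score at or below minus 3 SD of library scores, with starting-brightness B-score within 2 SD, cut at about -4.2 in these data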;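 note: channel flux triggered by added potassium and thallium sulfate stimulus; B-score of peak minus minimum fluorescence over baseline after thallium stimulus; more negative B-score means stronger Kir2.1 block with less thallium influx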
Target sequence (P35561 whole entry, looked up): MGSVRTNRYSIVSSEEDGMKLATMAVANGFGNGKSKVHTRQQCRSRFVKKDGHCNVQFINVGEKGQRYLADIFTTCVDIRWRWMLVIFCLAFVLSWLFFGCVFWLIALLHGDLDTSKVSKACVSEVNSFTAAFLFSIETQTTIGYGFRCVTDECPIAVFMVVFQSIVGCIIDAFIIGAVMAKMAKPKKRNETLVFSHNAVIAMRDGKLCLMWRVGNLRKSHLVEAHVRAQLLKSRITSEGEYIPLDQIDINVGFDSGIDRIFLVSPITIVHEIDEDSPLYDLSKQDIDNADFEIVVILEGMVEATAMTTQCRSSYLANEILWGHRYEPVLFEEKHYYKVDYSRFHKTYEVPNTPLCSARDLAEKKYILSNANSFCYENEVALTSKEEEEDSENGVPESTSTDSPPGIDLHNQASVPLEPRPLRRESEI
KCNK9 block = human KCNK9 channel inhibition | Q9NPC2 | HEK293 KCNK9, FluxOR thallium flux fluorescence; active compounds read low | B-score at 10 µM | 310,000 compounds, 1.2% hits | AID 488922;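 active = ratio B-score over 3 SD below the library mean, with starting fluorescence within 5 SD of its mean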;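 note: negative B-score means less thallium flux so channel inhibition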
KCNQ1 pot = human KCNQ1 channel potentiation or activation; P51787; CHO-K1 KCNQ1, thallium flux FluxOR fluorescence; active compounds read high; B-score at 10 µM; 310,000 compounds, 0.35% hits; AID 2648;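 active = fluorescence ratio B-score, a plate-corrected score, at least three library SD, with initial intensity B-score within 5 SD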
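Assay system: CHO-K1 cells stably expressing KCNQ1. Medium: assay buffer for compound exposure, DMSO matched across wells. Timing: 37 °C overnight plating, 90-min dark dye load, 20-min compound pretreatment. Signal: kinetic FluxOR fluorescence, 10 s baseline plus 110 s post-stimulus.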
KCNQ1 block = inhibitors of human KCNQ1 potassium channel | P51787 | CHO-K1 KCNQ1, FluxOR thallium flux fluorescence; active compounds read high | B-score at 10 µM | 310,000 compounds, 1.3% hits;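 active = compounds whose thallium flux B-score, printed positive for inhibition, exceeds three library SD while starting fluorescence stays within three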;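 note: channel opened by potassium depolarization with thallium stimulus after 20 min compound exposure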
KCNK3 block = human KCNK3 channel inhibition, primary screen | AID 602410 | 340,000 compounds, 0.84% hits | O14649 | CHO-KCNK3 thallium flux, FluxOR fluorescence; active compounds read low | B-score at 10 µM;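 active = B-score under library mean minus 4 SD, starting fluorescence ratio at most library mean plus 5 SD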;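 note: more negative B-score means stronger inhibition of thallium flux through KCNK3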
hERG rescue = shields human hERG channel from block by proarrhythmic agents; Q12809; CHO-hERG, FluxOR thallium flux, dofetilide IC70 present; activation (rescue from dofetilide block), less the hit threshold, % at 10 µM; 310,000 compounds, 0.51% hits; AID 1511;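 active = activation above the mean of controls blocked by dofetilide plus 5 SD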;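 note: thallium influx through hERG after potassium depolarization seen as dye fluorescence rise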
Active calls of the source: *; i = inactive; . = no result given. Hits are enriched below; roughly 3.7% of the tested compounds scored in any of these assays.

SMILES	Kir21 block	KCNK9 block	KCNQ1 pot	KCNQ1 block	KCNK3 block	hERG rescue
Cc1c(C#N)c(N)c(C(=O)c2ccccc2)n1Cc1ccccc1	-5.2*	i	i	i	i	-6
COc1cc(/C=C(\C#N)C(=O)Nc2ccccc2F)ccc1OCCN1CCOCC1	0.03	i	i	i	i	-13
Fc1ccccc1CNCCC(Cc1ccccc1)c1ccc2c(c1)OCO2 (configuration not stated)	-8.7*	i	i	i	i	-21
COCCNC(=O)CSc1n[nH]c(=O)n1CCc1ccccc1	-1.4	i	i	i	i	-2
CC(C)OC(=O)C(C)(C)Oc1ccc(C(=O)c2ccc(Cl)cc2)cc1	-0.17	i	i	i	i	-10
COC1=CC(=O)C(O)=C(CCCCCCC/C=C/CCCCCCCC2=C(O)C(=O)C=C(OC)C2=O)C1=O	-3.1	i	i	10*	i	-6
COc1ccccc1NC(=O)C(C)OC(=O)CCC1CCCCC1 (configuration not stated)	-2.4	i	i	i	-8.9*	-16
CC(C)(C)c1cc(O)c(C(C)(C)C)cc1O	0.79	-8.5*	8*	i	.	-9
Cc1cc(C)c2c(=O)n(CC(=O)N3CCC(Cc4ccccc4)CC3)sc2n1	-1.5	i	i	i	.	-4
CCCSc1nc(SCC(=O)NCc2ccccc2)c2c3c(sc2n1)COC(C)(CC)C3 (configuration not stated)	-1.2	i	i	i	i	-17
COc1ccc(C(=O)c2sc(Nc3ccccc3)c(C(=O)Nc3ccc(OC)c(OC)c3)c2N)cc1	-0.02	i	i	7*	i	-16
CN1C(=O)/C(=C/c2cc(N=Nc3ccccc3)ccc2O)SC1=S	0.54	i	i	7*	i	-8
COc1ccc(-c2c[n+]3c(n2-c2ccccc2)CCCCC3)cc1	-0.86	i	i	i	i	-18
COc1cc2c(cc1Cl)/C(=C\CCN(C)C)c1ccccc1S2	-11*	i	i	i	i	-16
CCCn1c(=N)n(CC(O)c2ccco2)c2ccccc21 (configuration not stated)	-0.17	i	i	i	i	1
Cc1nn(CC(C)C)c(Cl)c1C(=O)N(c1ccc(Cl)cc1F)S(C)(=O)=O	0.93	i	i	i	i	-5
CNC(=O)CSc1nnc(-c2ccco2)n1-c1ccc(C)cc1	1.1	i	i	i	i	48*
CCCCc1c(C)nc2ccc(Br)cc2c1SCCC#N	0.15	-7.7*	i	i	.	-10
CCN1C(=O)[C@H]2[C@@H](c3ccc(C)cc3)N3C(=O)N(c4ccc(C(F)(F)F)cc4)C(=O)[C@@]3(CC(C)C)[C@H]2C1=O	-1.3	-7.6*	i	i	i	-7
Cc1nn(C(=O)CNC(=O)c2ccccc2)c(C)c1C	-0.54	i	i	i	i	8.0*
O=C(NC(=S)N(CCO)Cc1ccccc1)c1cc(Br)ccc1Cl	-1.4	i	i	i	i	19*
Cc1cc(C)c2nc(N(CCCN(C)C)C(=O)C3=COCCO3)sc2c1	-2.8	i	i	i	i	-11
Cc1c(C(=O)N2CCN(c3ccccc3)CC2)oc2c(F)cccc12	-1.4	i	i	i	i	-15
CCCCNC(=O)c1ccc2c(c1)C(=O)N(Cc1ccncc1)C2=O	2.1	i	i	i	i	-10
Oc1ccc(N=Nc2nc(-c3ccccc3)c(-c3ccccc3)[nH]2)cc1	0.4	-7.4*	i	i	i	-22
SMILES	Kir21 block	KCNK9 block	KCNQ1 pot	KCNQ1 block	KCNK3 block	hERG rescue
C(C#CCCCCCCCCC[n+]1ccccc1)#CCCCCCCCCC[n+]1ccccc1	-15*	i	i	i	i	-17
NS(=O)(=O)c1ccc(CCNCc2cc(Br)ccc2OCc2ccccc2)cc1	-8.2*	i	i	i	i	-23
COc1cnn(-c2ccccc2)c(=O)c1SCc1ccc(Cl)cc1Cl	-0.22	i	i	i	i	-7
CN(C)C(CNC(=O)c1cccc(S(=O)(=O)NCc2ccccc2)c1)c1ccco1 (configuration not stated)	-0.39	i	i	i	i	-11
CC1=C(C)CC(C(=O)NCc2cccc(Cl)c2)C(C(=O)O)C1 (configuration not stated)	-1	i	i	i	i	-8
CCc1nnc(NC(=O)c2cccc(C(=O)Nc3nnc(CC)s3)n2)s1	1.3	i	i	i	i	4.9*
O=C1C(Cl)=C(NCCN2CCCCC2)C(=O)c2ccccc21	-2.2	i	i	6*	i	-21
CC(C)NC(=S)NNc1nc2ccccc2s1	0.03	i	i	i	i	-4
O=C(Nc1ccc(F)cc1)Nc1nnc(Cc2ccccc2F)s1	0.54	i	i	i	i	-5
O=c1c2cc(Cl)ccc2nc(-c2ccc([N+](=O)[O-])cc2)n1O	-0.1	i	13*	i	i	21*
CN1CCc2c(OCc3ccc(F)cc3)cccc2C1=O	-0.86	i	i	i	i	-15
CCOC(=O)n1cnc2nc(N)nc(SC)c21	.	.	.	.	i	.
CCc1nc(N2CCCC(C)C2)c2oc3ccccc3c2n1 (configuration not stated)	-0.95	-7.4*	i	i	i	-12
CCNc1ccc(P(=O)(c2ccccc2)c2ccccc2)cc1	0.08	i	i	i	i	-8
CCOC(=O)c1cnn(-c2nc(OCC)cc(OCC)n2)c1C	0.07	i	i	i	i	-15
OCC1(CCCc2ccccc2)CCN(Cc2cc(F)ccc2F)CC1	-4.4*	i	i	i	i	-5
Cc1cc(Nc2ccc(Br)c(C)c2)n2nc(C)nc2n1	-0.73	i	i	i	i	-4
O=c1c(O)c(-c2ccc3c(c2)OCO3)oc2ccccc12	-0.35	i	33*	i	i	9.4*
Cc1ccc(C2(C)NC(=O)N(CC(=O)NC3CCCCC3)C2=O)cc1 (configuration not stated)	.	.	.	.	i	.
Cc1cc(C)c(C)c(S(=O)(=O)N2CCN(c3ncnc4ccccc34)CC2)c1C	.	.	.	.	-10*	.
OC[C@H]1O[C@H](OC[C@H]2O[C@H](OC[C@H]3O[C@H](O[C@]4(CO)O[C@H](CO)[C@@H](O)[C@@H]4O)[C@H](O)[C@@H](O)[C@@H]3O)[C@H](O)[C@@H](O)[C@H]2O)[C@H](O)[C@@H](O)[C@H]1O	-0.06	i	32*	i	i	-3
COc1ccc(S(=O)(=O)N2CCC(C(=O)NCc3ccncc3)CC2)cc1C	-2.5	i	i	i	i	-5
COc1ccccc1C(=O)NNC(=O)C(=O)NC(C)(C)C	-2.2	i	9*	i	i	7.4*
Cc1c(Cl)cccc1NC(=S)N1CCCN(Cc2ccc(F)cc2)C1	-6.2*	i	i	i	i	-7
